According to PMC11109934 (RSC Medicinal Chemistry, 2024):

Columns and labels:
GL261-Luc cells = test: xCELLigence real time monitoring of cell proliferation, GL261-Luc; assay type: cell-based, mouse; conditions: for reduction of cell index: 72 hours
[1] = test system: primary cultured mouse astrocytes; test: xCELLigence real time monitoring of cell proliferation, primary mouse astrocytes; assay type: cell-based; conditions: for reduction of cell index: primary cultured mouse astrocytes, after 72 hours
BxPC3 cells = test: xCELLigence real time monitoring of cell proliferation, BxPC3; assay type: cell-based, human
[2] = test system: caspase 3/7 activation in GL261-Luc cells; test: Caspase 3/7 assay, GL261-Luc; assay type: cell-based, mouse; conditions: 72 hours; for increase in caspase 3/7 activation (apoptosis): 256 μM
Outline: (§1)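 BxPC3 (5 × 10^3/well) or GL261-Luc (3 × 10^3/well) cells in DMEM, 10% FBS, 1% pen-strep-glutamine. After 24 h, exposed to test compound for 72 h in medium with 0.1% DMSO final. CellEvent caspase-3/7 green reagent added for 1 h at 37 °C. Whole-well fluorescence imaged (Ex 488/Em 520). Cells then fixed (3.7% PFA), permeabilised (0.3% Triton X-100), BSA-blocked and stained with CellTag 700 (Ex 685/Em 720). Caspase signal normalised to cell number, then expressed as fold over control. At least 3 independent experiments, at least 4 replicates each.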

[3] = test system: BxPC3 human pancreatic cancer cells; test: CyQUANT viability assay, BxPC3; assay type: cell-based; conditions: 72 hours, compared to the control
Outline: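 BxPC3 cells (DMEM, 10% FBS, 1% pen-strep-glutamine; passages 10–20) were seeded at 5 × 10^3/well. After 24 h they were exposed to test compound for 72 h, with 0.1% DMSO final. Medium was removed, then CyQUANT Direct nucleic acid stain plus background suppressor in HBSS was added for 1 h at 37 °C. Whole-well fluorescence was laser-scanned (Ex 488/Em 520, 100 μm pixels) and normalised to control (100% viability). At least 3 independent experiments, at least 4 replicates each.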

[4] = test system: caspase 3/7 activation in BxPC3 cells; test: Caspase 3/7 assay, BxPC3; assay type: cell-based, human; conditions: 72 hours; for increase in caspase 3/7 activation (apoptosis): 256 μM
Outline: as §1

[5] = BxPC3 cells, 128 μM, after 72 hours, compared to the control
[6] = 128 μM, normalised to cell number (CellTag 700)

Row | Compound | reduction of cell index ([1]; 256 μM) | increase in caspase 3/7 activation (apoptosis) [2] | reduction of cell index (BxPC3 cells; BxPC3 cells, 256 μM, 72 hours) | reduction of cell index (GL261-Luc cells; 256 μM) | reduction of viability (CyQUANT) ([3]; 256 μM) | increase in caspase 3/7 activation (apoptosis) [4] | reduction of cell index ([1]; 128 μM) | reduction of cell index (BxPC3 cells; [5]) | reduction of cell index (GL261-Luc cells; 128 μM) | reduction of viability (CyQUANT) ([3]; 128 μM) | also measured
1 | Oc1cccc2ccccc12 [1-naphthol, 1-Naphthol] | – | – | – | – | – | – | – | – | – | – | time until cytotoxicity began (GL261-Luc cells; 128 μM): 28 h
2 | Oc1ccc2ccccc2c1 [2-naphthol] | – | – | – | – | – | – | – | – | – | – | time until cell index declined ([1]; primary cultured astrocytes, 128 μM): ≤ 4 h; activity in real-time xCELLigence experiments (BxPC3 cells; 16 μM): notable activity; time until cell index declined (BxPC3 cells; BxPC3 cells, 128 μM): 8 h; ED50 (cell index) (BxPC3 cells; BxPC3 cells, 72-hour exposure time, xCELLigence): 21 µM; fold greater cytotoxicity than 1-naphthol (BxPC3 cells; BxPC3 cells, real time xCELLigence monitoring): 4 fold
3 | C[C@H](N)C(=O)OCc1ccccc1 [L-alanine benzyl ester] | 11–17% | no significant increase | no significant effect | no significant effect | no significant effect | no significant increase | – | – | – | – | –
4 | CC(C)OC(=O)[C@H](C)N [L-alanine isopropyl ester] | 11–17% | no significant increase | no significant effect | no significant effect | no significant effect | no significant increase | – | – | – | – | –
5 | Oc1ccccc1 [phenol] | – | – | – | – | – | – | 11–17% | no significant effect | no significant effect | no significant effect | –
6 | OCc1ccccc1O [salicyl alcohol] | – | – | – | – | – | – | 11–17% | no significant effect | no significant effect | no significant effect | increase in caspase 3/7 activation [2, 6]: no effect; increase in caspase 3/7 activation [4, 6]: no effect
